Activity calls are given as the source filed them. The rule behind the calls is not given here.
Assays:
[1] = molecular target: T1, Serotonin 2 (5-HT2) receptor (Rattus norvegicus, UniProt P30994+P08909+P14842); test: Affinity towards [3H]- DOB -labeled 5-hydroxytryptamine 2 receptor sites in rat cortical homogenates
[2] = molecular target: T1, Serotonin 2 (5-HT2) receptor; test: Affinity towards [3H]- ketanserin-labeled 5-hydroxytryptamine 2 receptor sites in rat cortical homogenates
Summary of the method: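 Label was 0.4 nM [3H]ketanserin, with 11 competitor concentrations run in triplicate and nonspecific binding defined by 1 μM cinanserin. Bound ligand was filtered onto glass fibre and counted by scintillation. IC50 came from nonlinear regression; Ki = IC50/(1+[D]/KD).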

Rattus norvegicus [3] = species on record: Rattus norvegicus; test: The compound was tested for effective dose ( ED 50) against stimulus generation with rats trained to discriminate (R) (-)-DOB from saline; type: functional
Summary of the method: (§1)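 Male Sprague-Dawley rats (n = 6) on a two-lever operant task for sweetened milk, VI 15-s schedule. Trained to discriminate 0.2 mg/kg ip training drug from 1.0 mL/kg 0.9% saline, 15 min pre-session. Test doses were given ip in random order to groups of 3–6, with 15-min pretreatment and a 2.5-min extinction session. ED50 was calculated from dose-response data.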

Rattus norvegicus [4] = test: The number of responses made on the (R)(-)-DOB appropriate lever, generation studies was calculated at dose 1.0 mg/kg; type: functional
Summary of the method: (§2)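 Male Sprague-Dawley rats (n = 6) were trained on a two-lever operant task for sweetened-milk reward to discriminate 0.2 mg/kg (R)-(-)-DOB-HCl ip from 1.0 mL/kg 0.9% saline, with a VI 15-s schedule and 15-min sessions. Test doses were given ip 15 min before a 2.5-min extinction session, in random order, to groups of 3-6 rats. Read-out was % drug-lever responses; fewer than five total responses counted as disrupted.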

Rattus norvegicus [5] = test: The number of responses made on the (R)(-)-DOB appropriate lever, generation studies was calculated at dose 0.3 mg/kg; type: functional; summary of the method: as §2
Rattus norvegicus [6] = test: The number of responses made on the (R)(-)-DOB appropriate lever, generation studies was calculated at dose 0.6 mg/kg; type: functional; summary of the method: as §2
Rattus norvegicus [7] = test: The number of responses made on the (R)(-)-DOB appropriate lever, generation studies was calculated at dose 1.2 mg/kg; type: functional; summary of the method: as §2
Rattus norvegicus [8] = test: The number of responses made on the (R)(-)-DOB appropriate lever, generation studies was calculated at dose 1.3 mg/kg; type: functional; summary of the method: as §2
Rattus norvegicus [9] = test: The number of responses made on the (R)(-)-DOB appropriate lever, generation studies was calculated at dose 1.4 mg/kg; NR means not responding; type: functional, organism-based; parameters: dose 1.4 mg/kg; summary of the method: as §2
Rattus norvegicus [10] = test: The number of responses made on the (R)(-)-DOB appropriate lever, generation studies was calculated at dose 1.5 mg/kg; NR means not responding; type: functional, organism-based; parameters: dose 1.5 mg/kg; summary of the method: as §2
Rattus norvegicus [11] = test: The number of animals responding per number of animals receiving the drug (2/6)in the stimulus-generation studies was calculated at dose 1.5 mg/kg; type: functional
Summary of the method: (§3)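 Male Sprague-Dawley rats were trained to discriminate 0.2 mg/kg ip training drug from saline (two levers, VI 15-s, milk reward). Test doses were given ip 15 min pre-session in random order to groups of 3–6. In the 2.5-min extinction session, rats making fewer than five total responses were counted as disrupted. N is animals responding over animals dosed.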

Rattus norvegicus [12] = test: The number of animals responding per number of animals receiving the drug (3/3) in the stimulus-generation studies was calculated at dose 0.3 mg/kg; type: functional; summary of the method: as §3
Rattus norvegicus [13] = test: The number of animals responding per number of animals receiving the drug (3/3)in the stimulus-generation studies was calculated at dose 1.0 mg/kg; type: functional; summary of the method: as §3
Rattus norvegicus [14] = test: The number of animals responding per number of animals receiving the drug (4/4)in the stimulus-generation studies was calculated at dose 0.6 mg/kg; type: functional; summary of the method: as §3
Rattus norvegicus [15] = test: The number of animals responding per number of animals receiving the drug (5/5)in the stimulus-generation studies was calculated at dose 1.3 mg/kg; type: functional; summary of the method: as §3
Rattus norvegicus [16] = test: The number of animals responding per number of animals receiving the drug(2/6) in the stimulus-generation studies was calculated at dose 1.4 mg/kg; type: functional; summary of the method: as §3
Rattus norvegicus [17] = test: The number of animals responding per number of animals receiving the drug(3/4) in the stimulus-generation studies was calculated at dose 1.2 mg/kg; type: functional; summary of the method: as §3
Rattus norvegicus [18] = test: The mean responses per minute during the 2.5 min extinction session in the stimulus-generation studies was calculated at dose 1.2 mg/kg; type: functional
Summary of the method: (§4)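 Rats were trained on a two-lever drug-versus-saline discrimination (0.2 mg/kg ip training dose, VI 15-s, food reward). Challenge doses were given ip 15 min before a 2.5-min extinction test, in random order, to groups of 3–6 rats, with at least three training sessions between tests. Response rate is responses per minute over the extinction session.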

Rattus norvegicus [19] = test: The mean responses per minute during the 2.5 min extinction session in the stimulus-generation studies was calculated at dose 1.3 mg/kg; type: functional; summary of the method: as §4
Rattus norvegicus [20] = test: The mean responses per minute during the 2.5 min extinction session in the stimulus-generation studies was calculated at dose 0.3 mg/kg; type: functional; summary of the method: as §4
Rattus norvegicus [21] = test: The mean responses per minute during the 2.5 min extinction session in the stimulus-generation studies was calculated at dose 1.0 mg/kg; type: functional; summary of the method: as §4
Rattus norvegicus [22] = test: The mean responses per minute during the 2.5 min extinction session in the stimulus-generation studies was calculated at dose 0.6 mg/kg; type: functional; summary of the method: as §4
Rattus norvegicus [23] = species on record: Rattus norvegicus; test: The compound was tested for effective dose ( ED 50) against stimulus generation with rats trained to discriminate (R) (-)-DOB from saline.; type: functional; summary of the method: as §1
Rattus norvegicus [24] = species on record: Rattus norvegicus; test: The number of responses made on the (R)(-)-DOB appropriate level, generation studies was calculated at dose 0.2 mg / kg; type: functional; summary of the method: as §2
Rattus norvegicus [25] = species on record: Rattus norvegicus; test: The number of responses made on the (R)(-)-DOB appropriate level, generation studies was calculated at dose 0.4 mg / kg; type: functional; summary of the method: as §2
Rattus norvegicus [26] = species on record: Rattus norvegicus; test: The number of responses made on the (R)(-)-DOB appropriate level, generation studies was calculated at dose 0.7 mg / kg; type: functional; summary of the method: as §2
Rattus norvegicus [27] = species on record: Rattus norvegicus; test: The number of responses made on the (R)(-)-DOB appropriate level, generation studies was calculated at dose 1.1 mg / kg; type: functional; summary of the method: as §2
Rattus norvegicus [28] = species on record: Rattus norvegicus; test: The number of animals responding per number of animals receiving the drug(4/4) in the stimulus-generation studies was calculated at dose 1.1 mg / kg; type: functional; summary of the method: as §3
Rattus norvegicus [29] = species on record: Rattus norvegicus; test: The number of animals responding per number of animals receiving the drug(3/3) in the stimulus-generation studies was calculated at dose 0.7 mg / kg; type: functional; summary of the method: as §3
Rattus norvegicus [30] = species on record: Rattus norvegicus; test: The number of animals responding per number of animals receiving the drug(3/4) in the stimulus-generation studies was calculated at dose 0.4 mg / kg; type: functional; summary of the method: as §3
Rattus norvegicus [31] = species on record: Rattus norvegicus; test: The mean responses per minute during the 2.5 min extinction session in the stimulus-generation studies was calculated at dose 0.2 mg / kg; type: functional; summary of the method: as §4
Rattus norvegicus [32] = species on record: Rattus norvegicus; test: The mean responses per minute during the 2.5 min extinction session in the stimulus-generation studies was calculated at dose 0.4 mg / kg; type: functional; summary of the method: as §4
Rattus norvegicus [33] = species on record: Rattus norvegicus; test: The mean responses per minute during the 2.5 min extinction session in the stimulus-generation studies was calculated at dose 0.7 mg / kg; type: functional; summary of the method: as §4
Rattus norvegicus [34] = species on record: Rattus norvegicus; test: The mean responses per minute during the 2.5 min extinction session in the stimulus-generation studies was calculated at dose 1.1 mg / kg; type: functional; summary of the method: as §4
Rattus norvegicus [35] = species on record: Rattus norvegicus; test: The number of animals responding per number of animals receiving the drug(3/3) in the stimulus-generation studies was calculated at dose 0.2 mg / kg; type: functional; summary of the method: as §3

CNC(C)Cc1cc(OC)c(Br)cc1OC (stereo not given)
Ki [1]: 7.7 nM
Ki [2]: 79 nM
ED50 (Rattus norvegicus [3]): 0.82 mg/kg
Responding (Rattus norvegicus [4]): 50%
Responding (Rattus norvegicus [5]): 12%
Responding (Rattus norvegicus [6]): 28%
Responding (Rattus norvegicus [7]): 70%
Responding (Rattus norvegicus [8]): 82%
Responding (Rattus norvegicus [9]): inactive
Responding (Rattus norvegicus [10]): inactive
No. of animals responding/animals receiving drug (Rattus norvegicus [11]): 2
No. of animals responding/animals receiving drug (Rattus norvegicus [12]): 3
No. of animals responding/animals receiving drug (Rattus norvegicus [13]): 3
No. of animals responding/animals receiving drug (Rattus norvegicus [14]): 4
No. of animals responding/animals receiving drug (Rattus norvegicus [15]): 5
No. of animals responding/animals receiving drug (Rattus norvegicus [16]): 2
No. of animals responding/animals receiving drug (Rattus norvegicus [17]): 3
Response rate (Rattus norvegicus [18]): 13.3
Response rate (Rattus norvegicus [19]): 8
Response rate (Rattus norvegicus [20]): 11.6
Response rate (Rattus norvegicus [21]): 12
Response rate (Rattus norvegicus [22]): 13.6

COc1cc(C[C@H](C)N)c(OC)cc1Br
ED50 (Rattus norvegicus [23]): 0.56 mg/kg
Responding (Rattus norvegicus [24]): 3%
Responding (Rattus norvegicus [25]): 48%
Responding (Rattus norvegicus [26]): 63%
Responding (Rattus norvegicus [27]): 82%
No. of animals responding/animals receiving drug (Rattus norvegicus [28]): 4
No. of animals responding/animals receiving drug (Rattus norvegicus [29]): 3
No. of animals responding/animals receiving drug (Rattus norvegicus [30]): 3
Response rate (Rattus norvegicus [31]): 12
Response rate (Rattus norvegicus [32]): 10.5
Response rate (Rattus norvegicus [33]): 10.8
Response rate (Rattus norvegicus [34]): 10.8
No. of animals responding/animals receiving drug (Rattus norvegicus [35]): 3

Reference: ChEMBL document CHEMBL1123747, “N-methyl derivatives of the 5-HT2 agonist 1-(4-bromo-2,5-dimethoxyphenyl)-2-aminopropane” (J Med Chem, 1987)
